Series [1] has as its system Leishmania tropica. Kind of series: Antileishmanial activity against Leishmania tropica MHOM/IT/2012/ISS3130 promastigotes after 72 hrs by MTT assay. Format: functional, organism-based. The conditions noted are these: MHOM/IT/2012/ISS3130, 72 h. The method, boiled down:
(§1)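 Promastigotes grown in Schneider's medium with 10% FCS at 22 °C. Assay in RPMI with 10% FCS, 20 mM Hepes and 2 mM glutamine, 5×10⁶ parasites/mL, seven serial dilutions from DMSO stocks, 72 h at 22 °C. MTT added for 3 h, pellet lysed in SDS/DMF, A550 read against 650 nm reference. IC50 given as mean of separate duplicate experiments; amphotericin B as reference.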
In general terms: Tetrazolium dyes change colour on reduction, which living cells bring about.

Series [2] in a line: Selectivity index, ratio of IC50 for PMA-differentiated human THP1 cells to IC50 for Leishmania infantum MHOM/TN/80/IPT1 promastigotes. The conditions noted are these: read-out: Ratio IC50. Format: toxicity.
The nature of series [3]: Selectivity index, ratio of IC50 for PMA-differentiated human THP1 cells to IC50 for Leishmania tropica MHOM/IT/2012/ISS3130 promastigotes. Format: toxicity. The conditions noted are these: read-out: Ratio IC50.
In series [4] the test system is Leishmania infantum. Kind of series: Antileishmanial activity against Leishmania infantum MHOM/TN/80/IPT1 promastigotes after 72 hrs by MTT assay. Type of series: functional, organism-based. Conditions: MHOM/TN/80/IPT1, 72 h. The method, boiled down: as §1
Series [5] concerns THP-1. The experiment in a line: Cytotoxicity against PMA-differentiated human THP1 cells after 72 hrs by MTT assay. The conditions noted are these: THP-1, 72 h. Format: cell-based. The method, boiled down: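 THP-1 cells at 5×10⁵ cells/mL, differentiated with 0.1 μM PMA for 48 h, then exposed to serial dilutions for 72 h. Viability read by MTT; IC50 for growth inhibition. Duplicate experiments, mean reported.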

The nature of series [6]: Selectivity index, ratio of IC50 for PMA-differentiated human THP1 cells to IC50 for amastigote stage of Leishmania infantum infected in PMA-differentiated human THP1 cells. Format: toxicity. The conditions noted are these: read-out: Ratio IC50.
Series [7] concerns Leishmania infantum. Kind of series: Antileishmanial activity against amastigote stage of Leishmania infantum infected in PMA-differentiated human THP1 cells assessed as inhibition of parasite growth after 72 hrs by Giemsa staining based light microscopy. Type of series: functional, organism-based. Conditions: THP-1, 72 h. The method, boiled down: (§2)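 THP-1 cells at 5×10⁵ cells/mL differentiated with 0.1 μM PMA for 48 h, then infected with metacyclic L. infantum promastigotes (1:10 macrophage:parasite) for 24 h. Washed monolayers exposed to compound for 72 h, methanol-fixed and Giemsa-stained. Percent infected macrophages versus untreated scored by light microscopy, and IC50 derived. Single-concentration values are means of two or three experiments, IC50 of two.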

The test system of series [8] is Leishmania infantum. Kind of series: Antileishmanial activity against amastigote stage of Leishmania infantum infected in PMA-differentiated human THP1 cells assessed as inhibition of parasite growth at 0.5 uM after 72 hrs by Giemsa staining based light microscopy relative to control. Format: functional. The conditions noted are these: THP-1, 72 h. The method, boiled down:
as §2

These results are taken from ChEMBL document CHEMBL4196114 (ACS Med Chem Lett, 2018).

In general, IC50 refers to the concentration needed to halve the response being measured. The inhibition is the percentage by which the read-out fell short of the control.

Some results are limits rather than exact numbers.

Take `N#Cc1ccc(-c2ccc(-c3ccc(CNCCCCNc4ccnc5cc(Cl)ccc45)cc3)s2)cc1`: the IC50 in series [1] was 1940 nM; in series [4], 2300 nM; in series [5] it was 5010 nM. Moreover, the values for the selectivity ratio in series [2] and in series [3] were 2.2 and 2.6, respectively.

As to `Fc1ccc2scc(-c3ccc(CNCCCCNc4ccnc5cc(Cl)ccc45)cc3)c2c1`, the IC50 in series [1] came out at 850 nM; in series [4], 1020 nM; in series [5], 4280 nM. Moreover, the selectivity ratio in series [2] is 4.2; in series [3], 5.

As to `CC(CCN(C)CCC12CC3CC(CC(C3)C1)C2)Nc1ccnc2cc(Cl)ccc12` (stereo unspecified), the IC50 is 1840 nM in series [1], 1910 nM in series [7], 2460 nM in series [4] and 3290 nM in series [5]. Further, the selectivity ratio in series [2] worked out at 1.3; in series [3], 1.8; in series [6], 1.72. Moreover, the inhibition at 0.5 µM in series [8] worked out at 29.6%.

As for `N#Cc1ccc(-c2ccc(-c3ccc(CNCCCCCNc4ccnc5cc(Cl)ccc45)cc3)s2)cc1`, the IC50 was 7110 nM in series [1], 5420 nM in series [4] and 8100 nM in series [5]. Also, the figures for the selectivity ratio in series [2] and in series [3] were 1.5 and 1.1, respectively.

For the compound `CN(CCCCCCCCNc1ccnc2c1CCCC2)Cc1ccc(-c2ccc(-c3ccc(C#N)cc3)s2)cc1`, the IC50 worked out at 800 nM in series [1], 830 nM in series [4] and 3680 nM in series [5]. Moreover, the selectivity ratio amounted to 4.4 in series [2] and 4.6 in series [3].

As for `Fc1ccc2scc(CNCCCCNc3ccnc4cc(Cl)ccc34)c2c1`, the IC50 in series [1] is 500 nM; in series [7] it was > 1000 nM; in series [4], 510 nM; in series [5] it was 1910 nM. In addition, the selectivity ratio in series [2] was 3.8; in series [3], 3.8; in series [6] it was < 1.91. The inhibition at 0.5 µM in series [8] worked out at 26.4%.

Consider `CCN(CC)CCCNc1c(N)cnc2cc(Cl)ccc12`, for which the figures for the concentration for half-maximal inhibition (IC50) in series [1], in series [4] and in series [5] were 9350 nM, 16600 nM and > 65200 nM, respectively. For the same compound, the values for the selectivity ratio in series [2] and in series [3] were > 3.9 and > 7, respectively.

`Nc1cnc2cc(Cl)ccc2c1NCCCNCC12CC3CC(CC(C3)C1)C2`: the IC50 worked out at 1300 nM in series [1], 1770 nM in series [4] and 6390 nM in series [5]. The selectivity ratio in series [2] was 3.6; in series [3], 4.9.

For the compound `c1ccc2c(NCCCCNCc3csc4ccccc34)ccnc2c1`, the figures for the IC50 in series [1], in series [4] and in series [5] were 680 nM, 640 nM and 3760 nM, respectively. The selectivity ratio in series [2] came out at 5.8; in series [3], 5.5.

Consider `N#Cc1ccc(-c2ccc(-c3ccc(CNCCCCCCCCNc4ccnc5ccccc45)cc3)s2)cc1`, for which the IC50 is 300 nM in series [1], 350 nM in series [4] and 1380 nM in series [5]. The selectivity ratio in series [2] came out at 4; in series [3] it was 4.6.

Consider `CCN(CC)CCCC(C)Nc1ccnc2c1CCCC2` (stereo unspecified), for which the IC50 in series [1], in series [4] and in series [5] was > 69100 nM each time. Further, the selectivity ratio in series [2] and in series [3] was > 1 each time.

Regarding `N#Cc1ccc(-c2ccc(-c3ccc(CNCCCCNc4ccnc5ccccc45)cc3)s2)cc1`, the IC50 in series [1] was 1540 nM; in series [4] it was 1220 nM; in series [5], 2800 nM. Further, the selectivity ratio is 2.3 in series [2] and 1.8 in series [3].

Consider `N#Cc1ccc2c(CNCCCCNc3ccnc4cc(Cl)ccc34)csc2c1`, for which the concentration for half-maximal inhibition (IC50) in series [1] came to 1240 nM; in series [7] it was 1290 nM; in series [4], 1230 nM; in series [5] it was 4250 nM. Besides, the values for the selectivity ratio in series [2], in series [3] and in series [6] were 3.4, 3.4 and 3.29, respectively. Besides, the inhibition at 0.5 µM in series [8] is 38.9%.

For `CC(CCCNCc1ccc(-c2csc3ccc(F)cc23)cc1)Nc1ccnc2cc(Cl)ccc12` (stereo unspecified), the IC50 in series [1] turned out to be 910 nM; in series [7] it was 730 nM; in series [4] it was 980 nM; in series [5], 2440 nM. Further, the selectivity ratio in series [2] worked out at 2.5; in series [3], 2.7; in series [6] it was 3.34. Also, in series [8], the inhibition at 0.5 µM stood at 36.9%.

`Fc1ccc2scc(C#CCNCCCCNc3ccnc4ccccc34)c2c1`: the IC50 turned out to be 1370 nM in series [1], 1020 nM in series [4] and 7110 nM in series [5]. Further, the selectivity ratio in series [2] is 7; in series [3], 5.2.

In the case of `Fc1ccc2scc(-c3ccc(CNCCCNc4ccnc5ccccc45)cc3)c2c1`, the IC50 stood at 810 nM in series [1], 1030 nM in series [4] and 2310 nM in series [5]. Besides, the selectivity ratio in series [2] was determined as 2.2; in series [3] it was 2.8.

Take `N#Cc1ccc(-c2ccc(-c3ccc(CNCCCCCCCCNc4ccnc5c4CCCC5)cc3)s2)cc1`: the IC50 in series [1] is 750 nM; in series [7] it was > 1000 nM; in series [4], 720 nM; in series [5], 2310 nM. Besides, the selectivity ratio in series [2] was 3.2; in series [3], 3.1; in series [6], < 2.31. Besides, the inhibition at 0.5 µM in series [8] amounted to 29.6%.

In the case of `CCN(CC)CCCC(C)Nc1c([N+](=O)[O-])cnc2cc(Cl)ccc12` (stereo unspecified), the concentration for half-maximal inhibition (IC50) in series [1] was 2960 nM; in series [4], 6490 nM; in series [5], > 110000 nM. For the same compound, the values for the selectivity ratio in series [2] and in series [3] were > 16.9 and > 37, respectively.

Turning to `CN(CCCCCCCCNc1ccnc2ccccc12)Cc1ccc(-c2ccc(-c3ccc(C#N)cc3)s2)cc1`, the IC50 in series [1] is 1060 nM; in series [4] it was 800 nM; in series [5] it was 3850 nM. Also, the selectivity ratio turned out to be 4.8 in series [2] and 3.6 in series [3].

In the case of `Clc1ccc2c(NCCCNCc3csc4ccccc34)ccnc2c1`, the IC50 in series [1] is 1310 nM; in series [7], 1850 nM; in series [4], 1140 nM; in series [5] it was 2960 nM. Further, the selectivity ratio in series [2] is 2.6; in series [3], 2.3; in series [6], 1.6. Besides, the inhibition at 0.5 µM in series [8] turned out to be 26.4%.

Take `CC(CCCNCc1ccc(-c2csc3ccc(C#N)cc23)cc1)Nc1ccnc2ccccc12` (stereo unspecified): the IC50 worked out at 1220 nM in series [1], 790 nM in series [7], 1550 nM in series [4] and 2790 nM in series [5]. Also, the selectivity ratio in series [2] is 1.8; in series [3], 2.3; in series [6], 3.51. Also, in series [8], the inhibition at 0.5 µM is 42.2%.

As to `CCN(CC)CCCC(C)Nc1c(N)cnc2cc(Cl)ccc12` (stereo unspecified), the IC50 is 6630 nM in series [1], 16600 nM in series [4] and > 59700 nM in series [5]. Also, the selectivity ratio in series [2] is > 3.6; in series [3], > 9.

For the compound `CC(CCNCCC12CC3CC(CC(C3)C1)C2)Nc1ccnc2ccccc12` (stereo unspecified), the IC50 was determined as 2350 nM in series [1], 2400 nM in series [4] and 4900 nM in series [5]. In addition, the selectivity ratio is 2 in series [2] and 2.1 in series [3].

As for `O=[N+]([O-])c1cnc2cc(Cl)ccc2c1NCCCNCC12CC3CC(CC(C3)C1)C2`, the IC50 stood at 2240 nM in series [1], 1910 nM in series [4] and 12600 nM in series [5]. The figures for the selectivity ratio in series [2] and in series [3] were 6.6 and 5.6, respectively.

Regarding `CCN(CC)CCCNc1c([N+](=O)[O-])cnc2cc(Cl)ccc12`, the IC50 in series [1] is 2770 nM; in series [4], 8670 nM; in series [5], 23700 nM. Besides, the selectivity ratio in series [2] came out at 2.7; in series [3], 8.5.

As for `Clc1ccc2c(NCCCCCNCCC34CC5CC(CC(C5)C3)C4)ccnc2c1`, the IC50 in series [1] came out at 660 nM; in series [4] it was 730 nM; in series [5], 1810 nM. Also, the selectivity ratio in series [2] was found to be 2.5; in series [3], 2.7.

`CCN(CC)CCCNc1ccnc2c1CCCC2`: the IC50 in series [1], in series [4] and in series [5] was > 76500 nM each time. For the same compound, the selectivity ratio in series [2] and in series [3] was > 1 throughout.
